According to ChEMBL document CHEMBL1817593, “C5'-Alkyl Substitution Effects on Digitoxigenin α-l-Glycoside Cancer Cytotoxicity” (ACS Med Chem Lett, 2011):

Assays:
[1] = test system: A498; assay: Cytotoxicity against human A498 cells after 48 hrs by sulforhodamine B assay; format: functional; conditions: A498, 48 h
[2] = test system: NCI-H460; assay: Induction of apoptosis in human NCI-H460 cells in serum free medium after 12 hrs by Hoechst 33342/propidium iodide staining based fluorescence microscopy; format: functional, cell-based; conditions: for IC50: NCI-H460, 12 h
In short: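 NCI-H460 cells treated for 12 h at 10 nM to 10 μM. Total cell death (apoptosis plus necrosis) scored by Hoechst 33342/propidium iodide staining, with N = 6 and two-way ANOVA. IC50 obtained by nonlinear regression. Table values are the mean of three independent experiments with duplicate determinations.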

[3] = test system: MOLT-4; assay: Cytotoxicity against human MOLT4 cells after 48 hrs by sulforhodamine B assay; format: functional; conditions: MOLT-4, 48 h
[4] = test system: DU-145; assay: Cytotoxicity against human DU145 cells after 48 hrs by sulforhodamine B assay; format: functional; conditions: DU-145, 48 h
[5] = test system: NCI-H460; assay: Cytotoxicity against human NCI-H460 cells assessed as cell death in serum free medium at 250 nM after 12 hrs by Hoechst 33342/propidium iodide staining based fluorescence microscopy; format: functional
In short: (§1)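 NCI-H460 human lung cancer cells exposed 12 h to 10 nM–10 μM drug, including a 50 nM single-concentration test. Nuclei were stained with Hoechst 33342 and necrotic cells with propidium iodide. Apoptotic cells were scored by condensed or fragmented blue nuclei and necrotic cells by red PI staining. Total cell death (apoptosis plus necrosis) was recorded; N = 6.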

[6] = test system: NCI-H460; assay: Cytotoxicity against human NCI-H460 cells assessed as cell viability at 10 nM after 48 hrs by MTT assay; format: functional; conditions: NCI-H460, 48 h, read-out: Activity
In short: (§2)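 Viability of NCI-H460 cells was measured by MTT (mitochondrial enzymatic activity) after 48 h exposure, within a dose series spanning 1 nM–10 μM. N = 9, analysed by two-way ANOVA.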

[7] = test system: Hs-578T; assay: Cytotoxicity against human Hs578T cells after 48 hrs by sulforhodamine B assay; format: functional
[8] = test system: NCI-H460; assay: Growth inhibition of human NCI-H460 cells after 48 hrs by MTT assay; format: functional
In short: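 NCI-H460 viability measured by MTT (mitochondrial enzymatic activity) after 48 h exposure at 1 nM to 10 μM. GI50 derived from dose-response curves, with N = 9 and two-way ANOVA. Values are the mean of three independent experiments with duplicate determinations.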

[9] = test system: NCI-H460; assay: Cytotoxicity against human NCI-H460 cells after 48 hrs by sulforhodamine B assay; format: functional; conditions: NCI-H460, 48 h
[10] = test system: SNB-75; assay: Cytotoxicity against human SNB75 cells after 48 hrs by sulforhodamine B assay; format: functional; conditions: SNB-75, 48 h
[11] = test system: IGROV-1; assay: Cytotoxicity against human IGROV1 cells after 48 hrs by sulforhodamine B assay; format: functional; conditions: IGROV-1, 48 h
[12] = test system: NCI-H23; assay: Cytotoxicity against human NCI-H23 cells after 48 hrs by sulforhodamine B assay; format: functional; conditions: NCI-H23, 48 h
[13] = test system: MCF7; assay: Cytotoxicity against human MCF7 cells after 48 hrs by sulforhodamine B assay; format: functional; conditions: MCF7, 48 h
[14] = test system: NCI-H226; assay: Cytotoxicity against human NCI-H226 cells after 48 hrs by sulforhodamine B assay; format: functional; conditions: NCI-H226, 48 h
[15] = test system: CAKI-1; assay: Cytotoxicity against human Caki1 cells after 48 hrs by sulforhodamine B assay; format: functional; conditions: CAKI-1, 48 h
[16] = test system: SNB-19; assay: Cytotoxicity against human SNB19 cells after 48 hrs by sulforhodamine B assay; format: functional; conditions: SNB-19, 48 h
[17] = test system: NCI-H460; assay: Cytotoxicity against human NCI-H460 cells assessed as cell viability at 500 nM after 48 hrs by MTT assay; format: functional; conditions: NCI-H460, 48 h, read-out: Activity; in short: as §2
[18] = test system: BT-549; assay: Cytotoxicity against human BT549 cells after 48 hrs by sulforhodamine B assay; format: functional; conditions: BT-549, 48 h
[19] = test system: HT-29; assay: Cytotoxicity against human HT-29 cells after 48 hrs by sulforhodamine B assay; format: functional; conditions: HT-29, 48 h
[20] = test system: COLO 205; assay: Cytotoxicity against human COLO205 cells after 48 hrs by sulforhodamine B assay; format: functional; conditions: COLO 205, 48 h
[21] = test system: NCI-H460; assay: Induction of apoptosis in human NCI-H460 cells in serum free medium at 50 nM after 12 hrs by Hoechst 33342/propidium iodide staining based fluorescence microscopy; format: functional
In short: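 NCI-H460 cells exposed to a single 50 nM concentration for 12 h. Cells stained with Hoechst 33342 and propidium iodide. Blue cells with condensed or fragmented nuclei were scored as apoptotic and red, ruptured cells as necrotic. Result given as % apoptotic cell death; N = 6, one-way ANOVA.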

[22] = test system: NCI/ADR-RES; assay: Cytotoxicity against human NCI/ADR-RES cells after 48 hrs by sulforhodamine B assay; format: functional
[23] = test system: T47D; assay: Cytotoxicity against human T47D cells after 48 hrs by sulforhodamine B assay; format: functional
[24] = test system: RXF 393; assay: Cytotoxicity against human RXF393 cells after 48 hrs by sulforhodamine B assay; format: functional; conditions: RXF 393, 48 h
[25] = test system: KM12; assay: Cytotoxicity against human KM12 cells after 48 hrs by sulforhodamine B assay; format: functional; conditions: KM12, 48 h
[26] = test system: HOP-62; assay: Cytotoxicity against human HOP62 cells after 48 hrs by sulforhodamine B assay; format: functional; conditions: HOP-62, 48 h
[27] = test system: NCI-H460; assay: Cytotoxicity against human NCI-H460 cells assessed as cell death in serum free medium at 75 nM after 12 hrs by Hoechst 33342/propidium iodide staining based fluorescence microscopy; format: functional; in short: as §1
[28] = test system: SR; assay: Cytotoxicity against human SR cells after 48 hrs by sulforhodamine B assay; format: functional
[29] = test system: HCT-116; assay: Cytotoxicity against human HCT116 cells after 48 hrs by sulforhodamine B assay; format: functional; conditions: HCT-116, 48 h
[30] = test system: Malme-3M; assay: Cytotoxicity against human MALME-3M cells after 48 hrs by sulforhodamine B assay; format: functional
[31] = test system: NCI-H460; assay: Cytotoxicity against human NCI-H460 cells assessed as cell viability at 25 nM after 48 hrs by MTT assay; format: functional; conditions: NCI-H460, 48 h, read-out: Activity; in short: as §2
[32] = test system: EKVX; assay: Cytotoxicity against human EKVX cells after 48 hrs by sulforhodamine B assay; format: functional
[33] = test system: TK-10; assay: Cytotoxicity against human TK10 cells after 48 hrs by sulforhodamine B assay; format: functional; conditions: TK-10, 48 h
[34] = test system: SN12C; assay: Cytotoxicity against human SN12C cells after 48 hrs by sulforhodamine B assay; format: functional
[35] = test system: LOX IMVI; assay: Cytotoxicity against human LOXIMVI cells after 48 hrs by sulforhodamine B assay; format: functional
[36] = test system: SK-MEL-28; assay: Cytotoxicity against human SK-MEL-28 cells after 48 hrs by sulforhodamine B assay; format: functional; conditions: SK-MEL-28, 48 h
[37] = test system: OVCAR-4; assay: Cytotoxicity against human OVCAR4 cells after 48 hrs by sulforhodamine B assay; format: functional; conditions: OVCAR-4, 48 h
[38] = test system: NCI-H522; assay: Cytotoxicity against human NCI-H522 cells after 48 hrs by sulforhodamine B assay; format: functional; conditions: NCI-H522, 48 h
[39] = test system: NCI-H460; assay: Cytotoxicity against human NCI-H460 cells assessed as cell death in serum free medium at 10 nM after 12 hrs by Hoechst 33342/propidium iodide staining based fluorescence microscopy; format: functional; in short: as §1
[40] = test system: NCI-H460; assay: Cytotoxicity against human NCI-H460 cells assessed as cell death in serum free medium at 500 nM after 12 hrs by Hoechst 33342/propidium iodide staining based fluorescence microscopy; format: functional; in short: as §1

CC(C)C[C@@H]1O[C@@H](O[C@H]2CC[C@@]3(C)[C@H](CC[C@@H]4[C@@H]3CC[C@]3(C)[C@@H](C5=CC(=O)OC5)CC[C@]43O)C2)CC[C@H]1O
GI50 [1]: 27 nM | Activity [2]: Dose-dependent effect | IC50 [2]: 458 nM | GI50 [3]: 13.1 nM | GI50 [4]: 16.6 nM | Activity [5]: 21.86% | viability at 0.01 µM [6]: 49.2% | GI50 [7]: 7.5 nM | GI50 [8]: Dose-dependent effect | GI50 ([8]; NCI-H460, 48 h): 8 nM | GI50 [9]: 20.9 nM | GI50 [10]: 85.3 nM | GI50 [11]: 29.9 nM | GI50 [12]: 25.7 nM | GI50 [13]: 52.8 nM | GI50 [14]: 95.9 nM | GI50 [15]: 24.4 nM | GI50 [16]: 58.9 nM | viability at 0.5 µM [17]: 4.88% | GI50 [18]: 22.5 nM | GI50 [19]: 31.5 nM | GI50 [20]: 170 nM | Activity [21]: 9.2821% | GI50 [22]: 26.9 nM | GI50 [23]: 36.2 nM | GI50 [24]: 18.6 nM | GI50 [25]: 55.9 nM | GI50 [26]: 23.1 nM | Activity [27]: 15% | GI50 [28]: 23 nM | GI50 [29]: 26.1 nM | GI50 [30]: 25.7 nM | viability at 0.025 µM [31]: 36.6% | GI50 [32]: 31.7 nM | GI50 [33]: 28.6 nM | GI50 [34]: 23.7 nM | GI50 [35]: 27.2 nM | GI50 [36]: 133 nM | GI50 [37]: 85.5 nM | GI50 [38]: 23.6 nM | Activity [39]: 10.03% | Activity [40]: 62.18%

CC(C)[C@@H]1O[C@@H](O[C@H]2CC[C@@]3(C)[C@H](CC[C@@H]4[C@@H]3CC[C@]3(C)[C@@H](C5=CC(=O)OC5)CC[C@]43O)C2)CC[C@H]1O
GI50 [1]: 90.1 nM | Activity [2]: Dose-dependent effect | IC50 [2]: 533 nM | GI50 [3]: 16.9 nM | GI50 [4]: 19.5 nM | Activity [5]: 22.73% | viability at 0.01 µM [6]: 50.7% | GI50 [7]: 13.6 nM | GI50 [8]: Dose-dependent effect | GI50 ([8]; NCI-H460, 48 h): 8 nM | GI50 [9]: 21.7 nM | GI50 [10]: 92.6 nM | GI50 [11]: 54.2 nM | GI50 [12]: 29.4 nM | GI50 [13]: 161 nM | GI50 [14]: 119 nM | GI50 [15]: 20.8 nM | GI50 [16]: 185 nM | viability at 0.5 µM [17]: 6.35% | GI50 [18]: 20.7 nM | GI50 [19]: 41.9 nM | GI50 [20]: 207 nM | Activity [21]: 11.993% | GI50 [22]: 31.5 nM | GI50 [23]: 95.9 nM | GI50 [24]: 14 nM | GI50 [25]: 152 nM | GI50 [26]: 31.1 nM | Activity [27]: 16.05% | GI50 [28]: 37.2 nM | GI50 [29]: 21.5 nM | GI50 [30]: 63.6 nM | viability at 0.025 µM [31]: 30.1% | GI50 [32]: 31.9 nM | GI50 [33]: 53.8 nM | GI50 [34]: 23.7 nM | GI50 [35]: 26.9 nM | GI50 [36]: 252 nM | GI50 [37]: 123 nM | GI50 [38]: 26 nM | Activity [39]: 9.96% | Activity [40]: 50.85%
